# Reference: ChEMBL document CHEMBL5532688, “Carltonine-derived compounds for targeted butyrylcholinesterase inhibition” (RSC Med Chem, 2024)
# Activity calls are given as the source filed them. No cut-off for these calls is given here.
# Target: T1, Cholinesterase (Homo sapiens, UniProt P06276)
# Experiment: Reversible binding affinity to human BChE using butyrylthiocholine iodide as substrate assessed as reduction in Km at 0.445 to 1.400 micromol/L preincubated for 5 min followed by substrate addition and measured after 1 mins by Lineweaver-Burk plot analysis
# Conditions: dose 0.445-1.4 µmol/L, time 6.0 min
# Method in brief: (§1)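 Recombinant human BChE at final activity 0.002 U/μL in phosphate buffer. […] Km, Vmax, Ki and Ki' came from nonlinear regression of velocity curves. Lineweaver–Burk plots were drawn by linear regression.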
# T1 sequence (P06276 whole entry): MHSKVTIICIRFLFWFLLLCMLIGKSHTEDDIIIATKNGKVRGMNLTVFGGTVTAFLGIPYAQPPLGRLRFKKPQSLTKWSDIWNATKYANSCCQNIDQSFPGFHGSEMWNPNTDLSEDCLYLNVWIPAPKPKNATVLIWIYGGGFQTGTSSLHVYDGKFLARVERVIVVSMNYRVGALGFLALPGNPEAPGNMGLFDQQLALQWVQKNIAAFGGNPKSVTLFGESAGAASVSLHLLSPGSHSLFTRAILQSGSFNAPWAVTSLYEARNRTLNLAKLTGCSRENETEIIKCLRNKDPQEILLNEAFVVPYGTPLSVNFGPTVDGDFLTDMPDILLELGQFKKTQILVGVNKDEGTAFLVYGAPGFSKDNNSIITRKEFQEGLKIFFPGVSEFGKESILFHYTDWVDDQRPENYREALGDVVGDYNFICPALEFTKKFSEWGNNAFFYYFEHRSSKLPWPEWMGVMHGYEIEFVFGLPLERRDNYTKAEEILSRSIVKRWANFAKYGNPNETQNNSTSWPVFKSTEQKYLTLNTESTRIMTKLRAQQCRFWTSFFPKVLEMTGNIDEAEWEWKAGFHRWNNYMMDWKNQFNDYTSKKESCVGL
row,SMILES,Activity
1,CCCN(CCc1ccc(O)cc1)Cc1ccc(OCc2ccccc2)cc1,Active

# Target: T1, Cholinesterase
# Experiment: Reversible binding affinity to human BChE using butyrylthiocholine iodide as substrate assessed as reduction in Vmax at 0.445 to 1.400 micromol/L preincubated for 5 min followed by substrate addition and measured after 1 mins by Lineweaver-Burk plot analysis
# Conditions: dose 0.445-1.4 µmol/L, time 6.0 min
# Method in brief: as §1
row,SMILES,Activity
1,CCCN(CCc1ccc(O)cc1)Cc1ccc(OCc2ccccc2)cc1,Active

# Target: T1, Cholinesterase
# Experiment: Inhibition of human BChE using butyrylthiocholine iodide as substrate incubated for 1 mins by spectrophotometric Ellman's method
# Conditions: not given
row,SMILES,IC50
1,C=CCOc1ccc(CCN(CC=C)Cc2ccc(OCc3ccccc3)c(OC)c2)cc1,> 10 µM

# Target: T2, Acetylcholinesterase (Homo sapiens, UniProt P22303)
# Experiment: Inhibition of human AChE using acetylthiocholine iodide as substrate at 10 uM incubated for 1 mins by spectrophotometric Ellman's method
# Conditions: not given
# Method in brief: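 Recombinant human AChE, modified Ellman assay; compound in DMSO (single 10 μM screen) preincubated 5 min with enzyme and 5 mM DTNB in pH 7.4 phosphate buffer. […] Triplicate.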
# T2 sequence (P22303 whole entry): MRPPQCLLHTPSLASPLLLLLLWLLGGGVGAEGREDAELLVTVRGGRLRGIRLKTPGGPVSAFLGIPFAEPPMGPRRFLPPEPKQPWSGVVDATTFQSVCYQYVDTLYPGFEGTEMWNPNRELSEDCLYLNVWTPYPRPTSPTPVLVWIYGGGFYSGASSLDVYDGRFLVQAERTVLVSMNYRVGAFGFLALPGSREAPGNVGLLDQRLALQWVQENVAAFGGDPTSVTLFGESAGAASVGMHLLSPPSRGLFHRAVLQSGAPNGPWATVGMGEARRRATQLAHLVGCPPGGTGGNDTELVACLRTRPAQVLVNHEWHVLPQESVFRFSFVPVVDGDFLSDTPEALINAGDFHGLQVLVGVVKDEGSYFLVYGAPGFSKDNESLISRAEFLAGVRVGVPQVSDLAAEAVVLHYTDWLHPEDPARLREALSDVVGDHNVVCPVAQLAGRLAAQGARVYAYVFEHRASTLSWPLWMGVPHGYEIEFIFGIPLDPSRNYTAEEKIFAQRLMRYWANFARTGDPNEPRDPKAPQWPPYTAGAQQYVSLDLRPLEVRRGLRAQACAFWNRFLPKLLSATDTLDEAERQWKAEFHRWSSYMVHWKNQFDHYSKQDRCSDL
row,SMILES,inhibition
1,CCCOc1ccc(CCN(CCC)Cc2ccc(OCc3ccccc3)cc2)cc1,inactive
2,Oc1ccc(CCNCc2cccc(OCc3ccccc3)c2)cc1,inactive
3,CCN(Cc1ccccc1)Cc1ccc(OCc2ccccc2)cc1,inactive
4,CCCN(CCCc1ccccc1)Cc1cccc(OCc2ccccc2)c1,inactive
5,C=CCOc1ccc(CCN(CC=C)Cc2cccc(OCc3ccccc3)c2)cc1,inactive
6,COc1ccccc1CCNCc1cccc(OCc2ccccc2)c1,inactive
7,c1ccc(CNCc2cccc(OCc3ccccc3)c2)cc1,inactive
8,CCN(CCc1ccccc1)Cc1cccc(OCc2ccccc2)c1,inactive
9,c1ccc(CCCCNCc2ccc(OCc3ccccc3)cc2)cc1,inactive
10,C=CCN(CCc1ccc(O)cc1)Cc1cccc(OCc2ccccc2)c1,inactive
11,C=CCN(CCCc1ccccc1)Cc1cccc(OCc2ccccc2)c1,inactive
12,CCCN(CCc1ccccc1)Cc1cccc(OCc2ccccc2)c1,inactive
13,CC(CNCc1ccc(OCc2ccccc2)cc1)c1ccccc1 (stereo not given),inactive
14,CC(CNCc1cccc(OCc2ccccc2)c1)c1ccccc1 (stereo not given),inactive
15,c1ccc(CCNCc2cccc(OCc3ccccc3)c2)cc1,inactive
16,Clc1ccc(CCNCc2ccc(OCc3ccccc3)cc2)cc1,inactive
17,c1ccc(COc2ccc(CNCc3ccccn3)cc2)cc1,inactive
18,c1ccc(COc2ccc(CNCCc3ccccn3)cc2)cc1,inactive
19,COc1ccccc1CCNCc1ccc(OCc2ccccc2)cc1,inactive
20,CCCN(Cc1ccc(OCc2ccccc2)cc1)C(C)CCc1ccccc1 (stereo not given),inactive
21,c1ccc(CCCNCc2ccc(OCc3ccccc3)cc2)cc1,inactive

row,SMILES,inhibition
1,COc1cccc(CCNCc2ccc(OCc3ccccc3)cc2)c1,inactive
2,CCN(Cc1ccccc1)Cc1cccc(OCc2ccccc2)c1,inactive
3,COc1ccc(CCNCc2cccc(OCc3ccccc3)c2)cc1,inactive
4,COc1ccc(CNCc2cccc(OCc3ccccc3)c2)cc1OC,inactive
5,c1ccc(CCNCc2ccc(OCc3ccccc3)cc2)cc1,inactive
6,CCN(CCCc1ccccc1)Cc1cccc(OCc2ccccc2)c1,inactive
7,CCN(Cc1ccc(OCc2ccccc2)cc1)C(C)CCc1ccccc1 (stereo not given),inactive
8,COc1cccc(CCNCc2cccc(OCc3ccccc3)c2)c1,inactive
9,Oc1ccc(CCNCc2ccc(OCc3ccccc3)cc2)cc1,inactive
10,CCCN(CCc1ccc(O)cc1)Cc1ccc(OCc2ccccc2)cc1,inactive
11,CC(CCc1ccccc1)NCc1ccc(OCc2ccccc2)cc1 (stereo not given),inactive
12,C=CCN(CCc1ccccc1)Cc1cccc(OCc2ccccc2)c1,inactive
13,C=CCN(Cc1ccccc1)Cc1cccc(OCc2ccccc2)c1,inactive
14,CCCN(Cc1ccccc1)Cc1ccc(OCc2ccccc2)cc1,inactive
15,c1ccc(CCCNCc2cccc(OCc3ccccc3)c2)cc1,inactive
16,Clc1cccc(NCc2cccc(OCc3ccccc3)c2)c1,inactive
17,c1ccc(CNCc2ccc(OCc3ccccc3)cc2)cc1,inactive
18,CCCN(CCCc1ccccc1)Cc1ccc(OCc2ccccc2)cc1,inactive
19,COc1ccc(CCNCc2ccc(OCc3ccccc3)cc2)cc1,inactive
20,C=CCOc1ccc(CCNCc2cccc(OCc3ccccc3)c2)cc1,inactive

# Target: T2, Acetylcholinesterase
# Experiment: Inhibition of human AChE using acetylthiocholine iodide as substrate incubated for 1 mins by spectrophotometric Ellman's method
# Conditions: not given
# Method in brief: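 Modified Ellman assay on recombinant human AChE (acetylthiocholine) or human BChE (butyrylthiocholine). Enzyme, 5 mM DTNB and DMSO compound dilutions at several concentrations preincubated 5 min in pH 7.4 phosphate buffer. Reaction started with 10 mM substrate, ΔA read at 412 nm for 1 min. IC50 is the mean ± SEM of three independent runs, each in triplicate.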
row,SMILES,IC50
1,CN(CCc1ccc(O)cc1)Cc1cc2c(cc1-c1cccc3c1N(C)CC3)OCO2,> 100 µM
